Laboratory results published in PMC11965407 (Translational Psychiatry, 2025).
“Also recorded” adds a separate entry of the source. Where a name gives a salt, the structure may show the parent alone. Read-outs that look alike come from different tables or passages of the source.

How the values were obtained:
Kv7.2/Kv7.3 channels = Kv7.2/Kv7.3 channels (Homo sapiens, UniProt O43525+O43526); assay type: cell-based
Procedure, shortened: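 CHO cells stably expressing Kv7.2/Kv7.3 were grown in F12 with 10% FBS and 600 μg/mL G418. Cells were recorded by amphotericin B (250 μg/mL) perforated patch at room temperature. Internal was KCl 150, MgCl2 5, HEPES 10 mM, pH 7.4; external was NaCl 160, KCl 2.5, MgCl2 1, CaCl2 2, glucose 10, HEPES 20 mM, pH 7.4. Current was measured at 0 mV. Activation used −110 to 30 mV steps (10 mV increments) then 0 mV, with a Boltzmann fit. IC50 came from a logistic fit; τ from a single exponential.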

Kv7.1 = Kv7.1 (Homo sapiens, UniProt P51787); test: Perforated whole-cell patch-clamp of Kv7.1 current in transfected HEK293T cells; assay type: cell-based
Kv7.2 channel [1] = biological target: T1, Kv7.2 channel (Homo sapiens, UniProt O43526); test: Single-channel recordings; assay type: cell-based
Procedure, shortened: (§1)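 Cell-attached single-channel recording was done at room temperature on transfected HEK293T cells. Pipettes (8–10 MΩ) held bath solution: NaCl 150, KCl 5, MgCl2 1, CaCl2 2, HEPES 10 mM, pH 7.4. Data were […] and filtered at 0.8–1 kHz. Patch potential of 0 mV was set from Vm = RMP − Vpipette, with RMP from current clamp. Open probability and conductance came from all-point amplitude histograms, with recordings before and after drug.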

[2] = biological target: Kv7.2 D212A/Kv7.3 heteromeric channels (Homo sapiens, UniProt O43525+O43526, D212A); test: Whole-cell patch-clamp of Kv7.2 D212A/Kv7.3 heteromeric channels; assay type: cell-based
GIRK1/2 channels = settings: read-out: IC50, GIRK1/2 channels; cited from earlier work
hippocampal neurons = assay type: cell-based, rat; settings: for depolarizing shift of resting membrane potential (RMP): hippocampal neurons
[3] = biological target: Kv7.2/Kv7.3 single-channels (Homo sapiens, UniProt O43525+O43526); test: Single-channel recordings; assay type: cell-based; settings: paroxetine 3 μΜ
Procedure, shortened: as §1

Kv7.4 = Kv7.4 (Homo sapiens, UniProt P56696); test: Perforated whole-cell patch-clamp of Kv7.4 current in transfected HEK293T cells; assay type: cell-based
Kv7.5 [4] = biological target: Kv7.5 (Homo sapiens, UniProt Q9NR82); test: Perforated whole-cell patch-clamp of Kv7.5 current in transfected HEK293T cells; assay type: cell-based
Procedure, shortened: (§2)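 Human Kv7.2 or Kv7.5 cDNA in pcDNA3.1 was co-transfected with GFP into HEK293T cells using lipofectamine 2000 and recorded 24 h later. Recording used perforated patch (amphotericin B 250 μg/mL in pipette) with internal KCl 150, MgCl2 5, HEPES 10 mM, pH 7.4, and external NaCl 160, KCl 2.5, MgCl2 1, CaCl2 2, glucose 10, HEPES 20 mM, pH 7.4, at room temperature. IC50 came from a logistic fit, activation curves from Boltzmann fits, and τ values from single exponentials (activation 0 mV, deactivation −120 mV).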

F240A Kv7.2 channel = F240A Kv7.2 channel (Homo sapiens, UniProt O43526, F240A); test: Whole-cell patch-clamp of F240A Kv7.2 mutant in HEK293T cells; assay type: cell-based; settings: HEK-293T, read-out: inhibition of F240A Kv7.2 current
Procedure, shortened: (§3)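 Alanine point mutants of human Kv7.2 were made by site-directed mutagenesis and verified by sequencing. Wild-type or mutant channels were expressed in HEK293T cells and recorded by perforated whole-cell patch clamp at room temperature. Currents were recorded before and after 10 or 30 µM test compound, and inhibition was normalized and compared with wild-type Kv7.2. n = 3–6.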

Kv3.1 channels = settings: read-out: IC50, Kv3.1 channels; cited from earlier work
Kv7.2 D212A channel = Kv7.2 D212A channel (Homo sapiens, UniProt O43526, D212A); test: Whole-cell patch-clamp of Kv7.2 D212A mutant channel; assay type: cell-based
L299A Kv7.2 channel = L299A Kv7.2 channel (Homo sapiens, UniProt O43526, L299A); test: Whole-cell patch-clamp of L299A Kv7.2 mutant in HEK293T cells; assay type: cell-based; settings: HEK-293T, read-out: inhibition of F299A Kv7.2 current
Procedure, shortened: as §3

Kv7.2 channel [5] = biological target: T1, Kv7.2 channel; test: Perforated whole-cell patch-clamp of Kv7.2 current in transfected HEK293T cells; assay type: cell-based
Procedure, shortened: as §2

F304A Kv7.2 channel = test: Whole-cell patch-clamp of F304A Kv7.2 mutant in HEK293T cells; assay type: cell-based, human; settings: 10 or 30 µM paroxetine, vs WT Kv7.2
Procedure, shortened: as §3

[6] = tested on: native M-current in hippocampal neurons; test: Native M-current recording in cultured hippocampal neurons; assay type: cell-based, rat; settings: measured at −20 mV
W236A Kv7.2 channel = W236A Kv7.2 channel (Homo sapiens, UniProt O43526, W236A); test: Whole-cell patch-clamp of W236A Kv7.2 mutant in HEK293T cells; assay type: cell-based; settings: HEK-293T, read-out: inhibition of W236A Kv7.2 current
Procedure, shortened: as §3

F305A Kv7.2 channel = F305A Kv7.2 channel (Homo sapiens, UniProt O43526, F305A); test: Whole-cell patch-clamp of F305A Kv7.2 mutant in HEK293T cells; assay type: cell-based; settings: 10 or 30 µM paroxetine, vs WT Kv7.2
Procedure, shortened: as §3

[7] = daily dosage of 20 mg, patients with depression; cited from earlier work
Kv7.5 [8] = settings: read-out: IC50, inhibition of Kv7.5; cited from earlier work
Kv7.1-Kv7.4 channels = settings: read-out: IC50, inhibition of Kv7.1-Kv7.4 channels; cited from earlier work
neuronal Kv7 = settings: read-out: IC50, neuronal Kv7 inhibition; cited from earlier work

Sequence of Kv7.5 (Homo sapiens, UniProt Q9NR82) (Q9NR82 whole entry): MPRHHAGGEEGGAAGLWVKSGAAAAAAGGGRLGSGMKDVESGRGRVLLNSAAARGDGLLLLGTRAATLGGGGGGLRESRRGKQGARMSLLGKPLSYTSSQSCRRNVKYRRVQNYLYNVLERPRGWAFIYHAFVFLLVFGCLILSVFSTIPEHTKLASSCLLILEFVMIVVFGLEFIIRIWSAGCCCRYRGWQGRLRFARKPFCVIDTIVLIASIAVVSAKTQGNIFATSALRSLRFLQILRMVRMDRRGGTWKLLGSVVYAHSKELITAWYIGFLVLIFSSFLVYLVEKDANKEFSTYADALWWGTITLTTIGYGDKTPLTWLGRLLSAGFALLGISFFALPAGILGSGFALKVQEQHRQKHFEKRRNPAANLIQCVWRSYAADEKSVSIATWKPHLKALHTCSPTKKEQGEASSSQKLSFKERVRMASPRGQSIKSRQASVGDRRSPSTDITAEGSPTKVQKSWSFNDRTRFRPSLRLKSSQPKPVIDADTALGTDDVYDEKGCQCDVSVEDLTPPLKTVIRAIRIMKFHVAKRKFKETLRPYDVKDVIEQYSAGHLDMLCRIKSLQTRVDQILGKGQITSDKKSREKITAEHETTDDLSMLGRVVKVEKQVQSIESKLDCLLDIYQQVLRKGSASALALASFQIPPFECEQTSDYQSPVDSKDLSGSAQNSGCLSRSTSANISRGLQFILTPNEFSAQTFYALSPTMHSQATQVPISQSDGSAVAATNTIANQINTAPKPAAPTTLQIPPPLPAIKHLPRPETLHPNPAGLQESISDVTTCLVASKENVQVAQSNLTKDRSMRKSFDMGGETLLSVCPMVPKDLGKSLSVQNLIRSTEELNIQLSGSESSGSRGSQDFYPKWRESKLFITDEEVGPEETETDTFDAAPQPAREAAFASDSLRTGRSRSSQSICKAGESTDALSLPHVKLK
Sequence of Kv7.1 (P51787 whole entry): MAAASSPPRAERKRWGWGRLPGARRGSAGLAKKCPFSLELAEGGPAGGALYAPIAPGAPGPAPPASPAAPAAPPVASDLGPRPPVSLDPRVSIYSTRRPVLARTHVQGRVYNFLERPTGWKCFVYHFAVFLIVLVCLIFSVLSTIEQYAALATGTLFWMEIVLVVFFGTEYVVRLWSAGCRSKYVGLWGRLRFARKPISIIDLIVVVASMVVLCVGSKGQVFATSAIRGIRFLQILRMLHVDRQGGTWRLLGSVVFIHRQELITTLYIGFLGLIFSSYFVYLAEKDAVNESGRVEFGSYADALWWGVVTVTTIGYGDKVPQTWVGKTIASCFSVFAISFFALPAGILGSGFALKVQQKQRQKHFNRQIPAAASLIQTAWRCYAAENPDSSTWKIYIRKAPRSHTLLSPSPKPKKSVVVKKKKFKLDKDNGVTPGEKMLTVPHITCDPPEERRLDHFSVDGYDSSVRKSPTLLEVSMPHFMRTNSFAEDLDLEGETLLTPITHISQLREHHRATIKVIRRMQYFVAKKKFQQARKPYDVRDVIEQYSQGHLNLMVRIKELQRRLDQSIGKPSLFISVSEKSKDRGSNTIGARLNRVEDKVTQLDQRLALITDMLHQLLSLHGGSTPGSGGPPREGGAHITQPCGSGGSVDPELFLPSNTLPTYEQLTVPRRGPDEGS
Sequence of Kv7.4 (P56696 whole entry): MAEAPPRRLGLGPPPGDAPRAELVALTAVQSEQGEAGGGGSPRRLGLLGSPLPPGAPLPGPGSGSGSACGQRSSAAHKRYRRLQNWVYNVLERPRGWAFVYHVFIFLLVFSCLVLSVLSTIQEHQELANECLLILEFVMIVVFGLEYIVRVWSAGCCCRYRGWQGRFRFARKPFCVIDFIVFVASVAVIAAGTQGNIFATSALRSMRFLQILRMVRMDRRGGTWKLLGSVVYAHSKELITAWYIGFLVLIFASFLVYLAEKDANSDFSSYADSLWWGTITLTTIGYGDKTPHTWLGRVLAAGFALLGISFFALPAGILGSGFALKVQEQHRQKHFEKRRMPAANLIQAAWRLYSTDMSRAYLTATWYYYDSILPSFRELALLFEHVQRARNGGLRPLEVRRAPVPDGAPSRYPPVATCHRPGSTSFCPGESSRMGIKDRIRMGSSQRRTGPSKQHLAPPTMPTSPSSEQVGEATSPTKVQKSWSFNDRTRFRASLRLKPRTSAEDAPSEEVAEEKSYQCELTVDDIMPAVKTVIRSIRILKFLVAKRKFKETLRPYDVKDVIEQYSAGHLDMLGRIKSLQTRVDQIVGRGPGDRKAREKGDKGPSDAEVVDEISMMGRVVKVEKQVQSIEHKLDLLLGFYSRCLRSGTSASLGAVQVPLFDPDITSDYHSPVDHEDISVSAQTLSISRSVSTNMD

## Fc1ccc([C@@H]2CCNC[C@H]2COc2ccc3c(c2)OCO3)cc1 [paroxetine, paroxetine hydrochloride]
Kv7.2/Kv7.3 channels
  IC50: 3.6 ± 0.2 µM
Kv7.2/Kv7.3 channels; CHO, read-out: inhibition of Kv7.2/Kv7.3 currents recorded at 0 mV
  inhibition at 3 µM: 62.8 ± 6.5%
Kv7.2/Kv7.3 channels; paroxetine 3 μΜ, control 14.4 ± 1.1 ms
  τdeactivation (−120 mV) of Kv7.2/Kv7.3: 12.6 ± 0.7 ms
Kv7.2/Kv7.3 channels; paroxetine 3 μΜ, control 94.5 ± 11.0 ms
  τactivation (0 mV) of Kv7.2/Kv7.3: 112.8 ± 9.0 ms
Kv7.2/Kv7.3 channels; paroxetine 3 μΜ, control −3.9 ± 1.2 mV, not significant
  V1/2 (half activation voltage) of Kv7.2/Kv7.3 in presence of paroxetine: −7.5 ± 3.5 mV
Kv7.1
  IC50: 71.8 ± 7.9 µM
Kv7.1; paroxetine 50 μM, control −3.2 ± 2.1 mV, P < 0.05
  V1/2 of Kv7.1 in presence of paroxetine: 4.6 ± 2.1 mV
Kv7.1; paroxetine near its IC50, control 39.9 ± 3.3 ms
  τdeactivation (−120 mV) of Kv7.1: 27.9 ± 3.6 ms
Kv7.2 channel [1]; paroxetine 10 μM, 0 mV, cell-attached, control 0.19 ± 0.01
  Kv7.2 single-channel open probability: 0.09 ± 0.01
Kv7.2 channel [1]; paroxetine 10 μM, control 7.7 ± 0.4 pS
  Kv7.2 single-channel conductance: 7.7 ± 0.7 pS
[2]
  IC50: 9.2 ± 1.3 µM
[2]; Kv7.2 D212A/Kv7.3 vs Kv7.2/Kv7.3
  reduction of inhibitory effect by D212A mutation versus wild type: approximately three-fold
GIRK1/2 channels
  IC50: 13.8 ± 2.9 µM
Hippocampal neurons; 3 μΜ, from −57.2 ± 3.4 mV
  resting membrane potential after drug: −48.6 ± 2.4 mV
Hippocampal neurons; 10 μΜ, from −62.2 ± 1.7 mV
  resting membrane potential after drug: −48.5 ± 2.0 mV
Hippocampal neurons; paroxetine at 3 and 10 μΜ
  firing activity of hippocampal neurons in response to current injection: significantly increased
[3]; 0 mV, cell-attached, control 0.28 ± 0.01
  open probability of Kv7.2/Kv7.3 single-channels: 0.13 ± 0.01
[3]; control 10.9 ± 1.1 pS, not altered
  single-channel conductance of Kv7.2/Kv7.3: 10.4 ± 0.9 pS
Kv7.4; paroxetine 20 μM, control −14.4 ± 3.6 mV
  V1/2 of Kv7.4 in presence of paroxetine: −15.2 ± 4.3 mV
Kv7.4; paroxetine, control 12.1 ± 1.3 ms
  τdeactivation (−120 mV) of Kv7.4: 10.9 ± 1.6 ms
Kv7.4; paroxetine, control 131.5 ± 23.6 ms
  τactivation (0 mV) of Kv7.4: 131.3 ± 22.9 ms
Kv7.5 [4]
  IC50: 37.2 ± 5.2 µM
Kv7.5 [4]; paroxetine 20 μM, control −32.7 ± 5.7 mV
  V1/2 of Kv7.5 in presence of paroxetine: −33.6 ± 6.1 mV
Kv7.5 [4]; paroxetine, control 36.7 ± 1.7 ms
  τdeactivation (−120 mV) of Kv7.5: 35.4 ± 5.0 ms
Kv7.5 [4]; paroxetine, control 77.4 ± 5.3 ms
  τactivation (0 mV) of Kv7.5: 79.8 ± 17.6 ms
F240A Kv7.2 channel
  inhibition at 10 µM: 46.9 ± 9.7%
Kv3.1 channels
  IC50: 9.4 ± 0.5 µM
Kv7.2 D212A channel
  IC50: 41 ± 5.6 µM
Kv7.2 D212A channel; Kv7.2 D212A vs Kv7.2
  reduction of inhibitory effect by D212A mutation versus wild type: approximately three-fold
L299A Kv7.2 channel
  inhibition at 10 µM: 59.4 ± 10.4%
Kv7.2 channel [5]
  IC50: 12.3 ± 6.5 µM
Kv7.2 channel [5]; HEK-293T, read-out: inhibition of WT Kv7.2 current
  inhibition at 10 µM: 56.6 ± 2.9%
Kv7.2 channel [5]; paroxetine 10 μM, control 24.9 ± 10.0 ms
  τdeactivation (−120 mV) of Kv7.2: 18.6 ± 6.9 ms
Kv7.2 channel [5]; paroxetine 10 μM, control 132.6 ± 15.0 ms
  τactivation (0 mV) of Kv7.2: 141.7 ± 15.8 ms
Kv7.2 channel [5]; paroxetine 10 μM, control −12.0 ± 0.8 mV
  V1/2 of Kv7.2 in presence of paroxetine: −9.1 ± 2.0 mV
F304A Kv7.2 channel
  reduction of channel sensitivity to paroxetine by F304A mutation: three-fold
[6]; 3 μΜ
  inhibition of M-current: 31.5 ± 4.6%
[6]; 10 μΜ
  inhibition of M-current: 52.4 ± 2.0%
W236A Kv7.2 channel
  inhibition at 10 µM: 43.8 ± 6.8%
F305A Kv7.2 channel
  effect of F305A mutation on paroxetine-mediated inhibition of Kv7.2: no notable effect; also recorded: does not significantly affect
[7]
  brain concentrations: 2000 to 14000 nM

## O=C1c2ccccc2C(Cc2ccncc2)(Cc2ccncc2)c2ccccc21 [XE991]
Kv7.2/Kv7.3 channels; 3 μM, CHO cells, n = 5
  inhibition of Kv7.2/Kv7.3 currents recorded at 0 mV: 81.4 ± 1.5%
Kv7.2 channel [1]; XE991 3 μΜ, control 0.21 ± 0.02
  Kv7.2 single-channel open probability: 0.05 ± 0.01
Kv7.2 channel [1]; XE991 3 μΜ, control 7.7 ± 0.8 pS
  Kv7.2 single-channel conductance: 8.0 ± 0.4 pS
Hippocampal neurons; 3 μM XE991, n = 6
  firings in hippocampal neurons: increased firings
Hippocampal neurons; 1 μΜ
  depolarizing shift of resting membrane potential (RMP): 6.2 ± 2.2 mV
Hippocampal neurons; 3 μΜ
  depolarizing shift of resting membrane potential (RMP): 9.7 ± 1.2 mV
[6]; 3 μΜ
  inhibition of M-current: 21.2 ± 2.0%
Kv7.5 [8]
  IC50: ~60 µM
Kv7.1-Kv7.4 channels
  IC50: 1 to 5 µM

## CC[C@H](C(=O)Nc1ccccc1N1CCCC1)c1ccccc1 [ML252]
Neuronal Kv7
  IC50: 1 to 6 µM
